Test results as given in ChEMBL document CHEMBL3272347, “Adamantanamine derivatives. Antimicrobial activities of certain Mannich bases” (1976).
Converted amounts (≈) assume the structure as drawn.

Experiments:
Format in all cases: functional
Escherichia coli [1] = experiment: Antimicrobial activity against Escherichia coli ATCC 8739 assessed as zone of inhibition after 24 hrs at 2 mg/0.1 ml by agar diffusion method
In short: (§1)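 Bacteria were tested on seeded agar plates with 12.7-mm disks, each loaded with 0.1 ml of compound in Me2SO (stock used directly or Me2SO-diluted). Disks were held 30 min on a wire screen before placement, four per plate. Incubation was 37°, 24 hr. Inhibition zones were measured by caliper to the nearest 0.1 mm. Replicates were 2–4 per dilution over at least two separate days, averaged.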

Mycolicibacterium phlei [2] = experiment: Antimicrobial activity against Mycobacterium phlei ATCC 356 assessed as zone of inhibition after 48 hrs at 0.5 mg/0.1 ml by agar diffusion method
In short: (§2)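 Mycobacterium disk diffusion on MDTM agar. Each disk (12.7 mm) got 0.1 ml of Me2SO solution, was air-stood 30 min, then was placed four per seeded plate. Plates were incubated at 37° for 48 hr. Zone diameter was measured by caliper to 0.1 mm. Results averaged 2–4 replicate disks and ≥2 independent-day experiments.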

Staphylococcus aureus [3] = experiment: Antimicrobial activity against Staphylococcus aureus ATCC 10014 assessed as zone of inhibition after 24 hrs at 0.1 mg/0.1 ml by agar diffusion method; in short: as §1
[4] = test system: Mycolicibacterium smegmatis; experiment: Antimicrobial activity against Mycobacterium smegmatis OU 10049 assessed as zone of inhibition after 48 hrs at 0.5 mg/0.1 ml by agar diffusion method; in short: as §2
Staphylococcus aureus [5] = experiment: Antimicrobial activity against Staphylococcus aureus ATCC 10001 assessed as zone of inhibition after 24 hrs at 0.1 mg/0.1 ml by agar diffusion method; in short: as §1
Pseudomonas aeruginosa [6] = experiment: Antimicrobial activity against Pseudomonas aeruginosa OU 10048 assessed as zone of inhibition after 24 hrs at 4 mg/0.1 ml by agar diffusion method; in short: as §1
Escherichia coli [7] = experiment: Antimicrobial activity against Escherichia coli ATCC 11303 assessed as zone of inhibition after 24 hrs at 1 mg/0.1 ml by agar diffusion method; in short: as §1
Aspergillus niger [8] = experiment: Antimicrobial activity against Aspergillus niger OU S-23 assessed as zone of inhibition after 48 hrs at 2 mg/0.1 ml by agar diffusion method
In short: (§3)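 Disk agar diffusion on SDA. Compound in Me2SO stock, used neat or diluted in Me2SO, was loaded at 0.1 ml per 12.7-mm disk. Disks stood 30 min on mesh, then went four per seeded plate. Plates ran at 37° for 48 hr (A. niger) or 24 hr (C. albicans). Zones were read by caliper to 0.1 mm. There were 2–4 replicate disks per dilution and ≥2 experiments on separate days with same-day stocks; results were averaged.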

Candida albicans [9] = experiment: Antimicrobial activity against Candida albicans CDC MI-023 assessed as zone of inhibition after 24 hrs at 2 mg/0.1 ml by agar diffusion method; in short: as §3
Escherichia coli [10] = experiment: Antimicrobial activity against Escherichia coli ATCC 10586 assessed as zone of inhibition after 24 hrs at 2 mg/0.1 ml by agar diffusion method; in short: as §1
Aspergillus niger [11] = experiment: Antimicrobial activity against Aspergillus niger OU S-23 assessed as zone of inhibition after 48 hrs at 0.25 mg/0.1 ml by agar diffusion method; in short: as §3
Staphylococcus aureus [12] = experiment: Antimicrobial activity against Staphylococcus aureus ATCC 10014 assessed as zone of inhibition after 24 hrs at 0.25 mg/0.1 ml by agar diffusion method; in short: as §1
Escherichia coli [13] = experiment: Antimicrobial activity against Escherichia coli ATCC 10586 assessed as zone of inhibition after 24 hrs at 0.5 mg/0.1 ml by agar diffusion method; in short: as §1
Pseudomonas aeruginosa [14] = experiment: Antimicrobial activity against Pseudomonas aeruginosa OU 10048 assessed as zone of inhibition after 24 hrs at 0.5 mg/0.1 ml by agar diffusion method; in short: as §1
Candida albicans [15] = experiment: Antimicrobial activity against Candida albicans CDC MI-023 assessed as zone of inhibition after 24 hrs at 0.5 mg/0.1 ml by agar diffusion method; in short: as §3
Staphylococcus aureus [16] = experiment: Antimicrobial activity against Staphylococcus aureus ATCC 10001 assessed as zone of inhibition after 24 hrs at 0.25 mg/0.1 ml by agar diffusion method; in short: as §1
Escherichia coli [17] = experiment: Antimicrobial activity against Escherichia coli ATCC 11303 assessed as zone of inhibition after 24 hrs at 0.5 mg/0.1 ml by agar diffusion method; in short: as §1
Escherichia coli [18] = experiment: Antimicrobial activity against Escherichia coli ATCC 8739 assessed as zone of inhibition after 24 hrs at 0.5 mg/0.1 ml by agar diffusion method; in short: as §1
Mycolicibacterium phlei [19] = experiment: Antimicrobial activity against Mycobacterium phlei ATCC 356 assessed as zone of inhibition after 48 hrs at 0.1 mg/0.1 ml by agar diffusion method; in short: as §2
[20] = test system: Mycolicibacterium smegmatis; experiment: Antimicrobial activity against Mycobacterium smegmatis by tube dilution method
In short: (§4)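 MIC was found by tube dilution, with Me2SO as carrier solvent diluted in the tubes. For M. smegmatis, separate determinations were made in MDTM broth and in MDTM agar.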

[21] = test system: Mycolicibacterium smegmatis; experiment: Antimicrobial activity against Mycobacterium smegmatis OU 10049 assessed as zone of inhibition after 48 hrs at 0.1 mg/0.1 ml by agar diffusion method; in short: as §2
Aspergillus niger [22] = experiment: Antimicrobial activity against Aspergillus niger OU S-23 assessed as zone of inhibition after 48 hrs at 4 mg/0.1 ml by agar diffusion method; in short: as §3
Escherichia coli [23] = experiment: Antimicrobial activity against Escherichia coli ATCC 8739 assessed as zone of inhibition after 24 hrs at 4 mg/0.1 ml by agar diffusion method; in short: as §1
Escherichia coli [24] = experiment: Antimicrobial activity against Escherichia coli ATCC 11303 assessed as zone of inhibition after 24 hrs at 2 mg/0.1 ml by agar diffusion method; in short: as §1
Staphylococcus aureus [25] = experiment: Antimicrobial activity against Staphylococcus aureus by tube dilution method; in short: as §4
Escherichia coli [26] = experiment: Antimicrobial activity against Escherichia coli ATCC 10586 assessed as zone of inhibition after 24 hrs at 1 mg/0.1 ml by agar diffusion method; in short: as §1
[27] = test system: Mycolicibacterium smegmatis; experiment: Antimicrobial activity against Mycobacterium smegmatis OU 10049 assessed as zone of inhibition after 48 hrs at 0.25 mg/0.1 ml by agar diffusion method; in short: as §2
Escherichia coli [28] = experiment: Antimicrobial activity against Escherichia coli ATCC 8739 assessed as zone of inhibition after 24 hrs at 1 mg/0.1 ml by agar diffusion method; in short: as §1
Escherichia coli [29] = experiment: Antimicrobial activity against Escherichia coli by tube dilution method; in short: as §4
Mycolicibacterium phlei [30] = experiment: Antimicrobial activity against Mycobacterium phlei ATCC 356 assessed as zone of inhibition after 48 hrs at 0.25 mg/0.1 ml by agar diffusion method; in short: as §2
Candida albicans [31] = experiment: Antimicrobial activity against Candida albicans CDC MI-023 assessed as zone of inhibition after 24 hrs at 0.1 mg/0.1 ml by agar diffusion method; in short: as §3
Escherichia coli [32] = experiment: Antimicrobial activity against Escherichia coli ATCC 11303 assessed as zone of inhibition after 24 hrs at 0.1 mg/0.1 ml by agar diffusion method; in short: as §1
Escherichia coli [33] = experiment: Antimicrobial activity against Escherichia coli ATCC 10586 assessed as zone of inhibition after 24 hrs at 0.25 mg/0.1 ml by agar diffusion method; in short: as §1
Staphylococcus aureus [34] = experiment: Antimicrobial activity against Staphylococcus aureus ATCC 10014 assessed as zone of inhibition after 24 hrs at 0.05 mg/0.1 ml by agar diffusion method; in short: as §1
Staphylococcus aureus [35] = experiment: Antimicrobial activity against Staphylococcus aureus ATCC 10001 assessed as zone of inhibition after 24 hrs at 0.05 mg/0.1 ml by agar diffusion method; in short: as §1
Candida albicans [36] = experiment: Antimicrobial activity against Candida albicans CDC MI-023 assessed as zone of inhibition after 24 hrs at 4 mg/0.1 ml by agar diffusion method; in short: as §3
Staphylococcus aureus [37] = experiment: Antimicrobial activity against Staphylococcus aureus ATCC 10014 assessed as zone of inhibition after 24 hrs at 2 mg/0.1 ml by agar diffusion method; in short: as §1
Staphylococcus aureus [38] = experiment: Antimicrobial activity against Staphylococcus aureus ATCC 10001 assessed as zone of inhibition after 24 hrs at 2 mg/0.1 ml by agar diffusion method; in short: as §1
Staphylococcus aureus [39] = experiment: Antimicrobial activity against Staphylococcus aureus ATCC 10001 assessed as zone of inhibition after 24 hrs at 1 mg/0.1 ml by agar diffusion method; in short: as §1
Staphylococcus aureus [40] = experiment: Antimicrobial activity against Staphylococcus aureus ATCC 10014 assessed as zone of inhibition after 24 hrs at 1 mg/0.1 ml by agar diffusion method; in short: as §1
Staphylococcus aureus [41] = experiment: Antimicrobial activity against Staphylococcus aureus ATCC 10014 assessed as zone of inhibition after 24 hrs at 0.5 mg/0.1 ml by agar diffusion method; in short: as §1
Staphylococcus aureus [42] = experiment: Antimicrobial activity against Staphylococcus aureus ATCC 10001 assessed as zone of inhibition after 24 hrs at 0.5 mg/0.1 ml by agar diffusion method; in short: as §1
[43] = test system: Mycolicibacterium smegmatis; experiment: Antimicrobial activity against Mycobacterium smegmatis OU 10049 assessed as zone of inhibition after 48 hrs at 1 mg/0.1 ml by agar diffusion method; in short: as §2

SMILES	inhibition zone (IZ) (Escherichia coli [1]) [mm]	inhibition zone (IZ) (Mycolicibacterium phlei [2]) [mm]	inhibition zone (IZ) (Staphylococcus aureus [3]) [mm]	inhibition zone (IZ) [4] [mm]	inhibition zone (IZ) (Staphylococcus aureus [5]) [mm]	inhibition zone (IZ) (Pseudomonas aeruginosa [6]) [mm]	inhibition zone (IZ) (Aspergillus niger [8]) [mm]	inhibition zone (IZ) (Escherichia coli [10]) [mm]	inhibition zone (IZ) (Candida albicans [15]) [mm]	inhibition zone (IZ) (Escherichia coli [17]) [mm]	MIC [20] [mg/L]	inhibition zone (IZ) (Aspergillus niger [22]) [mm]	inhibition zone (IZ) (Escherichia coli [24]) [mm]	MIC (Staphylococcus aureus [25]) [mg/L]	inhibition zone (IZ) (Escherichia coli [26]) [mm]	inhibition zone (IZ) [27] [mm]	MIC (Escherichia coli [29]) [mg/L]	inhibition zone (IZ) (Mycolicibacterium phlei [30]) [mm]	further results
Cl.O=C(CCNC12CC3CC(CC(C3)C1)C2)c1cccc([N+](=O)[O-])c1	16.3	19.1	15.7	16.6	15.4	15	15	16.8											inhibition zone (IZ) (Escherichia coli [7]): 15.5 mm; inhibition zone (IZ) (Candida albicans [9]): 16.2 mm
Oc1ccc(/N=N/c2ccccc2)cc1CNC12CC3CC(CC(C3)C1)C2		<15		15.5					<15	<15									inhibition zone (IZ) (Aspergillus niger [11]): 15 mm; inhibition zone (IZ) (Staphylococcus aureus [12]): 15.4 mm; inhibition zone (IZ) (Escherichia coli [13]): 15 mm; inhibition zone (IZ) (Pseudomonas aeruginosa [14]): 15 mm; inhibition zone (IZ) (Staphylococcus aureus [16]): <15 mm; inhibition zone (IZ) (Escherichia coli [18]): 15 mm
Oc1ccc(-c2ccccc2)cc1CNC12CC3CC(CC(C3)C1)C2						15		15			62.5 (≈ 187 µM)	<15	15.1						inhibition zone (IZ) (Staphylococcus aureus [12]): 16.8 mm; inhibition zone (IZ) (Mycolicibacterium phlei [19]): 18.9 mm; inhibition zone (IZ) (Staphylococcus aureus [16]): 17.3 mm; inhibition zone (IZ) [21]: 18.7 mm; inhibition zone (IZ) (Candida albicans [9]): 15.8 mm; inhibition zone (IZ) (Escherichia coli [23]): 15.6 mm
Cl.O=C(CCNC12CC3CC(CC(C3)C1)C2)c1cccc(Br)c1			17.5		18.7	15				17.5	125	16.8		125	17.4	17.6	500	20	inhibition zone (IZ) (Escherichia coli [28]): 18.2 mm; inhibition zone (IZ) (Candida albicans [31]): 15.3 mm
Cl.O=C(CCNC12CC3CC(CC(C3)C1)C2)c1ccc(Br)cc1						<15	19				125			125		17	500	19.2	inhibition zone (IZ) (Escherichia coli [32]): 15.6 mm; inhibition zone (IZ) (Escherichia coli [33]): 15.3 mm; inhibition zone (IZ) (Staphylococcus aureus [34]): 17 mm; inhibition zone (IZ) (Staphylococcus aureus [35]): 16.6 mm; inhibition zone (IZ) (Candida albicans [31]): 15.1 mm; inhibition zone (IZ) (Escherichia coli [18]): 17.8 mm
CC(CNC12CC3CC(CC(C3)C1)C2)C(=O)c1ccccc1.Cl (stereo not drawn)	16.1	17.3		17		15		16.4				15	17.2						inhibition zone (IZ) (Candida albicans [36]): <15 mm; inhibition zone (IZ) (Staphylococcus aureus [37]): 16.3 mm; inhibition zone (IZ) (Staphylococcus aureus [38]): 16.2 mm
Cl.O=C(CCNC12CC3CC(CC(C3)C1)C2)c1ccc(F)cc1		17.7		15.3		15			16.6	17.6	250	15		500	16.5		1000		inhibition zone (IZ) (Staphylococcus aureus [39]): 19.1 mm; inhibition zone (IZ) (Staphylococcus aureus [40]): 16.6 mm; inhibition zone (IZ) (Escherichia coli [28]): 16.7 mm
Cl.O=C(CCNC12CC3CC(CC(C3)C1)C2)c1ccc(O)cc1	16	16.3				15		16				15	17.2						inhibition zone (IZ) (Candida albicans [36]): 15.4 mm; inhibition zone (IZ) (Staphylococcus aureus [41]): 15.3 mm; inhibition zone (IZ) (Staphylococcus aureus [42]): 15.6 mm; inhibition zone (IZ) [43]: 19 mm
Cl.O=C(CCNC12CC3CC(CC(C3)C1)C2)c1ccc([N+](=O)[O-])cc1	16.5		15.8		16	<14	15.2		16.4		500			125	15.3	17.4	500	19.4	inhibition zone (IZ) (Escherichia coli [7]): 16.5 mm
